Source: ChEMBL document CHEMBL1125615, “A highly specific aldose reductase inhibitor, ethyl 1-benzyl-3-hydroxy-2(5H)-oxopyrrole-4-carboxylate, and its congeners” (J Med Chem, 1991)
Several values for one entry are separate records, joined by “and”; a condition that tells them apart may be missing. Equal values may be shown once. Each block holds one molecule with its values, some of them ahead of it.

Assays:
[1] = molecular target: T1, Aldo-keto reductase family 1 member B1 (Homo sapiens, UniProt P15121); assay: In vitro inhibition of human placental aldose reductase.
Method in brief: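 Human placental aldose reductase, partly purified (placentae homogenized in 0.1 M K phosphate pH 7.0 with 5 mM 2-mercaptoethanol, spun 33000g, peak fractions pooled). Assay in 50 mM K phosphate pH 7.1 with 0.4 M ammonium sulfate, 0.067 mM NADPH, 1.0 mM DL-glyceraldehyde; enzyme set to 4 milliunits; NADPH oxidation at 340 nm, 25 °C, 10 min. IC50 by log linear regression.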

[2] = molecular target: T1, Aldo-keto reductase family 1 member B1; assay: Inhibitory activity measured in vitro against human placental aldose reductase at a concentration of 10e-5 M
[3] = molecular target: T2, Aldo-keto reductase family 1 member B1 (Rattus norvegicus, UniProt P07943); assay: (§1) Inhibitory activity measured against rat lens aldose reductase using 3-pyridinecarboxaldehyde as substrate
[4] = molecular target: T3, Aldo-keto reductase family 1 member A1 (Sus scrofa, UniProt P50578); assay: (§2) Selectivity ratio measured as the IC50 ratio of aldehyde/aldose reductase values
T3 sequence (P50578 whole entry): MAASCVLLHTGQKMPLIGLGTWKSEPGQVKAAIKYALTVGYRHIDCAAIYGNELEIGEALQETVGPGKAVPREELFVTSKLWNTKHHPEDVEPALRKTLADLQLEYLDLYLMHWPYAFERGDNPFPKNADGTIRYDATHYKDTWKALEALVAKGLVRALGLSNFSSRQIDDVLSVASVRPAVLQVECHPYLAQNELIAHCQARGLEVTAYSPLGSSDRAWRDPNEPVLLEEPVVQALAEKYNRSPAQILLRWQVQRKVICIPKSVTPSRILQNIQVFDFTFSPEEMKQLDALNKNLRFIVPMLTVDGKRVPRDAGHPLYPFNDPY

[5] = Inhibitory activity measured against pig kidney aldehyde reductase using 3-pyridinecarboxaldehyde as substrate
Method in brief: (§3)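 Purified rat lens aldose reductase and homogeneous pig kidney aldehyde reductase, assayed in 50 mM K phosphate pH 7.0 with 0.1 mM NADPH and 5 mM 3-pyridinecarboxaldehyde; substrate-started, NADPH loss at 340 nm over 12 min, 25 °C. IC50 by log linear regression; selectivity = aldehyde IC50 / aldose IC50.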

[6] = molecular target: T4, Aldo-keto reductase family 1 member A1 (Sus scrofa) (UniProt P50578); assay: Inhibitory activity measured against pig kidney aldehyde reductase using 3-pyridinecarboxaldehyde as substrate at 2e-4; details: concentration not given here
T4 sequence (whole entry): T3 sequence (P50578 whole entry)
Method in brief: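 Pig kidney aldehyde reductase, purified to homogeneity, was tested at 2 × 10^-4 M inhibitor in 50 mM potassium phosphate pH 7.0 with 0.1 mM NADPH and 5 mM 3-pyridinecarboxaldehyde. The reaction was started with substrate, and NADPH loss was read at 340 nm for 12 min at 25 °C. The value is percent inhibition.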

[7] = as §2
Method in brief: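 Ratio of the pig kidney aldehyde reductase IC50 to the rat lens aldose reductase IC50. Both purified enzymes were assayed in 50 mM potassium phosphate pH 7.0 with 0.1 mM NADPH and 5 mM 3-pyridinecarboxaldehyde, started with substrate, reading NADPH loss at 340 nm for 12 min at 25 °C. IC50s came from log-linear regression.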

Rattus norvegicus [8] = species: Rattus norvegicus; assay: Percent inhibition of sorbitol accumulation in rat sciatic nerve was measured; type: functional
Method in brief: (§4)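 Streptozotocin 85 mg/kg i.v. at 0 h to induce diabetes in rats; compound 100 mg/kg orally at 4, 7 and 24 h; killed at 27 h. Sorbitol in sciatic nerve or lens compared with untreated diabetic rats, n = 6 per group; Student's t test.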

[9] = as §1; method in brief: as §3
[10] = molecular target: T2, Aldo-keto reductase family 1 member B1; assay: Inhibition of rat lens aldose reductase was measured
[11] = Physicochemical property was determined; type: ADME
Rattus norvegicus [12] = species: Rattus norvegicus; assay: Percent inhibition of sorbitol accumulation in rat lens was measured; type: functional, Lens of camera-type eye; method in brief: as §4
[13] = Physicochemical property was determined; b=could not be measured; type: ADME

IC50 [1]: 440 nM
Compound: CCOC(=O)C1=C(O)C(=O)N(Cc2ccccn2)C1

IC50 [1]: 840 nM
Compound: CCOC(=O)C1=C(O)C(=O)N([C@H](C)c2ccccc2)C1

inhibition [2]: 36%
Compound: CCOC(=O)C1=C(O)C(=O)N(c2cccc3ccccc23)C1

IC50 [1]: 300 nM
Compound: CCOC(=O)C1=C(O)C(=O)N(C2c3ccccc3-c3ccccc32)C1

IC50 [1]: 240 nM
Compound: CCOC(=O)C1=C(O)C(=O)N(Cc2ccc(Cl)c(Cl)c2)C1

Compound: CCCC(CCC)C(=O)O [VALPROATE SODIUM]
IC50 [3]: 380000 nM
IC50 [4]: 89000 nM
Selectivity ratio [5]: 0.2

Compound: CCOC(=O)C1C(=O)C(=O)NC12CCOc1ccc(F)cc12 (configuration not stated)
IC50 [3]: 910 nM
inhibition [6]: 11%
Selectivity ratio [7]: > 200

IC50 [1]: 2300 nM
Compound: CCOC(=O)C1=C(O)C(=O)N(Cc2cccc3ccccc23)C1

IC50 [3]: 29 nM
Compound: COc1ccc2c(C(=S)N(C)CC(=O)O)cccc2c1C(F)(F)F [TOLRESTAT]

IC50 [1]: 200 nM
inhibition [6]: 9%
Selectivity ratio [9]: > 1800
IC50 [10]: 110 nM
Compound: CCOC(=O)C1=C(O)C(=O)N(Cc2ccncc2)C1
Inhibition (Rattus norvegicus [8]): 28%

IC50 [1]: 1900 nM
Compound: CCCOC(=O)C1=C(O)C(=O)N(Cc2ccccc2)C1

IC50 [1]: 2500 nM
Compound: CCOC(=O)C1=C(O)C(=O)N(CCc2ccccc2)C1

pKa [11]: 5.1
Compound: CS(=O)(=O)C1CN(Cc2ccccc2)C(=O)C1=O (configuration not stated)

IC50 [1]: 380 nM
Compound: CCOC(=O)C1=C(O)C(=O)N(Cc2cccs2)C1

inhibition [2]: 9%
Compound: CC(C)(C)OC(=O)C1=C(O)C(=O)N(Cc2cccs2)C1
Inhibition (Rattus norvegicus [12]): 36%
Inhibition (Rattus norvegicus [8]): 37%

IC50 [1]: 1200 nM
Compound: CCOC(=O)C1=C(O)C(=O)N([C@@H](C)c2ccccc2)C1

pKa [11]: 7.3
Compound: CSC1CN(Cc2ccccc2)C(=O)C1=O (configuration not stated)

inhibition [2]: 28%
Compound: CCOC(=O)C1=C(O)C(=O)N(c2ccccc2)C1

IC50 [1]: 410 nM
Compound: CCOC(=O)C1=C(O)C(=O)N(Cc2ccc(OC)cc2)C1

IC50 [3]: 28 nM
IC50 [4]: 2000 nM
Selectivity ratio [5]: 71.4
Compound: O=C(O)Cc1nn(Cc2ccc(Br)cc2F)c(=O)c2ccccc12 [PONALRESTAT]

IC50 [1]: 2300 nM
Compound: CCOC(=O)C1=C(O)C(=O)N(Cc2ccccc2Cl)C1

IC50 [3]: 82000 nM
IC50 [4]: 490000 nM
Selectivity ratio [5]: 6
Compound: CC1(S(=O)(=O)O)CC(=O)c2ccccc2C1=O (configuration not stated) [MENADIONE SULFUROUS ACID]

inhibition [2]: 27%
Compound: CC(C)(C)OC(=O)C1=C(O)C(=O)N(Cc2ccccc2)C1

inhibition [2]: 22%
Compound: CCOC(=O)C1=C(O)C(=O)N(C2CCCCC2)C1

IC50 [3]: 300 nM
IC50 [4]: 27 nM
Selectivity ratio [5]: 0.1
Compound: O=C1NC(=O)C2(N1)c1ccccc1-c1ccc(F)cc12 (configuration not stated) [ALCONIL]

IC50 [1]: 2600 nM
Compound: COC(=O)C1=C(O)C(=O)N(Cc2ccccc2)C1

IC50 [4]: 1500 nM
Compound: CC(/C=C1\SC(=S)N(CC(=O)O)C1=O)=C\c1ccccc1

IC50 [1]: 260 nM
inhibition [6]: 2%
Compound: CCOC(=O)C1=C(O)C(=O)N(Cc2ccccc2)C1
Inhibition (Rattus norvegicus [8]): 51% and 42%

pKa [13]: Could not be measured
Compound: O=C1CCN(Cc2ccccc2)C1=O

IC50 [1]: 310 nM
Compound: CCOC(=O)C1=C(O)C(=O)N(Cc2ccc(Cl)cc2)C1

pKa [11]: 10.6
Compound: CC1CN(Cc2ccccc2)C(=O)C1=O (configuration not stated)

IC50 [1]: 500 nM
Compound: CCOC(=O)C1=C(O)C(=O)N(Cc2ccc(Br)cc2)C1

inhibition [2]: 64%
Compound: CCOC(=O)C1=C(O)C(=O)N(CC2CCCCC2)C1

IC50 [1]: 3300 nM
Compound: CCOC(=O)C1=C(O)C(=O)N(Cc2ccco2)C1
